Screens (PubChem BioAssay)
Compounds with a hit are over-represented: about 2.8% of the library has one in this group of screens.
ABHD4 inh: ABHD4 inhibitors, primary screen, biochemical, fluorescence polarization, mouse | purified mABHD4, FP-Rh probe fluorescence polarization | AID 720543, 2013 | (Lyso)-N-acylphosphatidylethanolamine lipase (Mus musculus), Q8VD66 | inhibition, % at 8.92 µM | 0.54% of 370,000 active;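 active = inhibition exceeding the mean over every tested compound plus 3 SD, cut at about 30% in these data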;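 note: 0% = plate median of compound wells and 100% = S159A mutant with DMSO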
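Doses – 8.92 µM, single dose · Material – wild-type mouse ABHD4 protein · Replication – single well per compound (singlicate) · Measure – percent inhibition of probe binding, normalized to plate controls · Schedule – 45 min compound pre-incubation plus 60 min probe step, 25 °C · Detection – fluorescence polarization with parallel and perpendicular emission, 525/598 nm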
PAFAH1B2 FP inh: PAFAH1B2 enzyme inhibitors, primary screen, biochemical, fluorescence polarization, human. Platelet-activating factor acetylhydrolase IB subunit alpha2 (Homo sapiens), P68402. recombinant PAFAH1B2, FP-rhodamine activity probe. inhibition, % at 3.39 µM. 1.2% of 340,000 active. AID 492953, 2010;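 active = inhibition above the mean of all tested compounds plus 3 SD, cut at about 24% in these data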;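 note: 0% = enzyme with DMSO and 100% = wells lacking PAFAH1B2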
Target sequence (P68402 whole entry, looked up): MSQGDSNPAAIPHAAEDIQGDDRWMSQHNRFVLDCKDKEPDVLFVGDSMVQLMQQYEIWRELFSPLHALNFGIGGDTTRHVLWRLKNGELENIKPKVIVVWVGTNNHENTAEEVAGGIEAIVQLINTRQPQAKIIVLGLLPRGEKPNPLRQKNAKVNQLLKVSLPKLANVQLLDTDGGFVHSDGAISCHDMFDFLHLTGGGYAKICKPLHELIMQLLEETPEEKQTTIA
pPAFAH FP inh: pPAFAH enzyme inhibitors, primary screen, biochemical, fluorescence polarization, human; 1.5% of 330,000 active; Platelet-activating factor acetylhydrolase (Homo sapiens), Q13093; recombinant pPAFAH, FP-rhodamine probe fluorescence polarization; inhibition, % at 3.39 µM;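 active = inhibition above the mean inhibition across the screen plus 3 SD, cut at about 25% in these data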;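 note: inhibitors block binding of the rhodamine activity-based probe so polarization drops; 0% = enzyme with DMSO and 100% = wells lacking pPAFAH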
HTRA1 inh: HTRA1 serine protease inhibitors, primary screen, biochemical, fluorescence polarization, HTS; AID 504803, 2011; 0.5% of 340,000 active; Q92743; inhibition, % at 5.96 µM; recombinant HTRA1, FP-rhodamine activity-based probe; in the data active = inhibition above about 36%;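 note: 0% = enzyme with DMSO and 100% = wells lacking enzyme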
PAFAH2 FP inh: PAFAH2 enzyme inhibitors, primary screen, biochemical, fluorescence polarization, human; recombinant PAFAH2, FP-rhodamine activity probe; inhibition, % at 3.39 µM; 0.99% of 340,000 active; AID 492956, 2010;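 active = inhibition above the mean over all tested compounds plus 3 SD, cut at about 30% in these data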;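 note: inhibitors block probe labeling of enzyme so polarization drops; 0% = enzyme with DMSO and 100% = wells lacking PAFAH2 protein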
PAFAH1B3 inh: PAFAH1B3 enzyme inhibitors, primary screen, biochemical, fluorescence polarization, human. inhibition, % at 3.39 µM. recombinant PAFAH1B3, FP-rhodamine probe. 0.28% of 340,000 active. Platelet-activating factor acetylhydrolase IB subunit alpha1 (Homo sapiens), Q15102;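 active = inhibition above the screen-wide average of all tested compounds plus 3 SD, cut at about 25% in these data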;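 note: 0% = enzyme with DMSO only and 100% = wells lacking PAFAH1B3 protein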
Target sequence (Q15102 whole entry, looked up): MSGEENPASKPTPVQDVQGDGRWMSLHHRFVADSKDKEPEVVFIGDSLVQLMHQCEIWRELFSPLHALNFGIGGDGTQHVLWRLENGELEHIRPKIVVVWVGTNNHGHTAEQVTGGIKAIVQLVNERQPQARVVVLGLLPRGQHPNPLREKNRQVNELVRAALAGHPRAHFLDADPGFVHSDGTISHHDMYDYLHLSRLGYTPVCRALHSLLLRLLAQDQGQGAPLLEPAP
ABHD4 confirm: ABHD4 inhibitors, retest, confirmation, biochemical, fluorescence polarization, mouse | shares compounds with ABHD4 inh | purified mABHD4, FP-Rh probe fluorescence polarization | inhibition, % at 8.92 µM | 55% of 1,800 active | AID 720658, 2013;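 active = mean inhibition across replicates above the hit cutoff set in the primary screen, cut at about 30% in these data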;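 note: 0% = wild-type ABHD4 with DMSO and 100% = catalytically dead S159A mutant with DMSO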
* = called active by the depositor; / = no result given; ! = repeats disagree.

SMILES | ABHD4 inh | PAFAH1B2 FP inh | pPAFAH FP inh | HTRA1 inh | PAFAH2 FP inh | PAFAH1B3 inh | ABHD4 confirm
CC(C)=C1C(=O)NN(c2ccc(F)c(Cl)c2)C1=O | 32* | 2 | 23 | 8 | 10 | 0 | 8
O=C(N1CCCC1)n1ncc(-c2ccc(-c3ccccc3)cc2)n1 | 47* | / | / | / | / | / | 42*
Cc1cccc(Cc2c(C)nc3c(C(=O)N4CCN(Cc5ccc6c(c5)OCO6)CC4)cnn3c2C)c1 | 36* | 3 | -2 | -7 | 9 | -3 | 38*
Cc1ccc(-c2nc(C3CCCN(S(=O)(=O)c4ccc(C)c(C)c4)C3)no2)cc1 (stereo unspecified) | 0 | / | / | / | / | / | /
Cc1cccc(NC(=S)NNC(=O)c2cccc([N+](=O)[O-])c2)c1 | 7 | 11 | 4 | 2 | 3 | 2 | /
Cc1ccccc1C(=O)NC1CCCCN(C(C)C)C1=O (stereo unspecified) | 0 | / | / | / | / | / | /
CSC[C@H](NC(=O)COc1cc2c(c3oc(=O)cc(C)c13)CCC(C)(C)O2)C(=O)O | 4 | 9 | 12 | 1 | 1 | 4 | /
Cc1ccc(C)c(OCCC(=O)OCC(=O)NC2CCCC2)c1 | -13 | 2 | 21 | -3 | 5 | 0 | /
O=C(CNc1cccc2ccccc12)N/N=C/c1ccccn1 | 39* | / | 11 | / | / | / | 31*
Cc1nn(-c2ccccc2)c2c1C(c1ccc([N+](=O)[O-])cc1)C(C#N)=C(N)O2 (stereo unspecified) | 42* | 8 | 5 | 11 | 11 | 8 | 11
CC(=NNc1nc2ccccc2o1)c1ncccn1 | 31* | 2 | / | 11 | -2 | 12 | 24
O=C(Nc1ccccc1Cl)NN1CCCCCC1 | 48* | 2 | / | -15 | 5 | 11 | 52*
CCOC(=O)N1CCN(C(=O)C[C@H]2C[C@@]3(C(=O)OC)C(=C[C@H](C(C)(C)C)O[C@@H]3C)N(Cc3cccc4ccccc34)C2=O)CC1 | -13 | / | / | / | / | / | /
CCN(CC)c1ccc(C(=C2C=CC(=[N+](CC)CC)C=C2)c2ccccc2)cc1 | 71* | 3 | / | 20 | 11 | 13 | 103*
COc1ccccc1N(O)C1CC(=O)N(c2ccc(Br)cc2)C1=O (stereo unspecified) | 34* | 7 | 23 | 11 | 7 | 13 | 28
CCC[C@@H](CN1CCC[C@H]1CN1C(N)=NC[C@H]1CC(C)C)N1C[C@@H](Cc2ccccc2)N(CCCC2CCCC2)C1=N | 34* | 3 | -2 | -5 | 2 | 11 | 26
CCN(CC)c1ccc(S(=O)(=O)N2CCOCC2)cc1NC(=O)COC(=O)c1ccco1 | -10 | 6 | 2 | 0 | 29 | 8 | /
C=CCN1C(=O)[C@@H](CC(=O)N2CCCC2)[C@]2(C(=O)OC)CCCCC=C12 | -8 | / | / | / | / | / | /
Cc1cccc(C(=O)Nc2nc3ncccn3c2-c2ccccc2)c1 | 0 | / | / | / | / | / | /
Oc1ccc2ccccc2c1N=Nc1ccccn1 | 50* | 2 | 14 | 14 | 9 | 5 | 53*
CCc1ccc(NC2=CC(=O)CC(c3ccco3)C2)cc1 (stereo unspecified) | 37* | 0 | 18 | 1 | 7 | -9 | 12
Cn1c(/N=C/c2c(O)ccc3ccccc23)nc2ccccc21 | 31* | 8 | 23 | 29 | 2 | 12 | 4
Fc1ccccc1-c1n[nH]c(=S)n1N=Cc1ccc(-c2ccccc2)cc1 | -1 | / | / | / | / | / | /
COc1cc2cc(C)nc(Cc3cccc4ccccc34)c2cc1OC | 33* | 7 | 3 | -18 | -1 | -3 | 41*
O=C(NNC(=O)c1ccccn1)c1cccc([N+](=O)[O-])c1 | 32* | -3 | 1 | -3 | 4 | 10 | 8
